This passage reports Activity, AUC and viability results from ChEMBL document CHEMBL4308887, “Synthesis and biological evaluation of clovamide analogues with catechol functionality as potent Parkinson's disease agents in vitro and in vivo” (Bioorg Med Chem Lett, 2019).

Calls of active or inactive are those of the source. No cut-off for these calls is given here.

The subject of data set [1] is Mus musculus. Briefly: Anti-parkinson's activity in MPTP-induced C57Bl/6 mouse model of Parkinson's disease assessed as decrease in ratio of Bax/Bcl2 expression in substantia nigra at 10 to 20 mg/kg, ig pretreated for 10 days followed by MPTP challenge measured 10 days post MPTP addition by Western blot analysis. The class given is functional, organism-based. Put shortly:
(§1)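 Substantia nigra from MPTP mice. Bax, Bcl-2 and cleaved caspase-3 measured by western blot, with Bcl-2/Bax ratio by densitometry. Mean ± S.D., n = 6 mice/group.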
For orientation: In western blotting, separated proteins are transferred to a membrane and probed.

Data set [2] concerns SH-SY5Y. Briefly: Induction of apoptosis in non-stimulated human SH-SY5Y cells assessed as early apoptotic cells at 10 uM measured after 6 hrs by Annexin V-FITC/propidium iodide staining based flow cytometry (reference value: 4.5%). It is filed as cell-based.
The test system of data set [3] is SH-SY5Y. Briefly: Neuroprotection against H2O2-induced cell death in human SH-SY5Y cells at 10 uM preincubated for 6 hrs followed by H2O2 addition and measured after 24 hrs in presence of HO-1 inhibitor ZnPPIX by MTT assay. The class given is functional, cell-based. Put shortly: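 Cells pretreated with ZnPPIX (10 μM) for 1 h and with 1 (10 μM) for 6 h, then exposed to 600 μM H₂O₂ for 24 h. Viability by MTT. Mean ± S.E.M., three independent experiments.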
Background: Tetrazolium dyes change colour on reduction, which living cells bring about.

Data set [4] deals with SH-SY5Y. The data set can be described thus: Neuroprotection against H2O2-induced toxicity in human SH-SY5Y cells assessed as decrease in LDH release preincubated for 6 hrs followed by H2O2 addition and measured after 24 hrs. The class given is functional, cell-based. Put shortly:
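Cells pretreated with test agent (1 or 10 μM), then 600 μM H₂O₂; plasma membrane damage read as LDH leakage into medium (U/L). DMSO below 0.1% in all groups. Mean ± S.E.M. of three independent experiments.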
Background: LDH in the medium is a marker of cell lysis.

Data set [5] relates to SH-SY5Y. Briefly: Induction of apoptosis in non-stimulated human SH-SY5Y cells assessed as necrotic cells at 10 uM measured after 6 hrs by Annexin V-FITC/propidium iodide staining based flow cytometry (reference value: 0.6%). It is filed as cell-based.
The nature of data set [6]: AUC (0 to infinity) in Sprague-Dawley rat at 25 mg/kg, po by LC-MS/MS analysis. The class given is ADME, organism-based. On the set-up: dose 25 mg/kg, time infinity, route oral. The conditions noted are these: in vivo. Put shortly: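 Male Sprague–Dawley rats (n = 3) got a single oral dose of 25 mg/kg in 0.5% methylcellulose with 1% Tween 80. AUC0-∞ came from the plasma concentration–time profile, reported as mean ± SD.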

In data set [7] the test system is SH-SY5Y. Briefly: Protection against H2O2-induced oxidative stress in human SH-SY5Y cells assessed as reduction in reactive oxygen species level preincubated for 6 hrs followed by H2O2 addition and measured after 24 hrs by DHE dye based inverted microscopic analysis. The class given is functional, cell-based.
For data set [8], the system named is SH-SY5Y. The data set can be described thus: Protection against H2O2-induced mitochondrial dysfunction in human SH-SY5Y cells assessed as mitochondrial membrane potential at 10 uM preincubated for 6 hrs followed by H2O2 addition and measured after 24 hrs by Rh123 staining based flow cytometry (reference value: 26.31 +/- 3.32%). The class given is functional. The gist of the method: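 ΔΨm examined by inverted fluorescence microscopy and flow cytometry after pretreatment (1, 10 μM) and 600 μM H₂O₂. Reported as % of control. Mean ± S.E.M., three independent experiments.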

The nature of data set [9]: Activation of PI3K/Akt/mTOR signaling in human SH-SY5Y cells assessed as up regulation of H2O2-induced HO-1 expression at 1 uM preincubated for 6 hrs followed by H2O2 addition and after 24 hrs by Western blot analysis (reference value: 181.53 +/- 24.67%). The class given is cell-based. The gist of the method: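 SH-SY5Y cells pretreated 6 h with 1 (1 or 10 μM), then exposed to 600 μM H₂O₂ for 24 h. HO-1 measured by western blot with densitometry and expressed as % of control. Mean ± S.E.M., three independent experiments.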

The test system of data set [10] is SH-SY5Y. Briefly: Neuroprotection against H2O2-induced toxicity in human SH-SY5Y cells assessed as LDH release at 1 uM preincubated for 6 hrs followed by H2O2 addition and measured after 24 hrs (reference value: 339.93 +/- 3.66 U/L). It is filed as functional.
The test system of data set [11] is SH-SY5Y. The data set can be described thus: Induction of oxidative stress in non-stimulated human SH-SY5Y cells assessed as reactive oxygen species level at 10 uM after 6 hrs by DHE dye based flow cytometry (reference value: 4.8%). The class given is cell-based.
In data set [12] the test system is SH-SY5Y. Briefly: Neuroprotection against H2O2-induced cell death in human SH-SY5Y cells assessed as cell viability at 10 uM preincubated for 6 hrs followed by H2O2 addition and measured after 24 hrs by MTT assay relative to control. The class given is functional. The settings on record: read-out: Activity. Put shortly: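 SH-SY5Y cells pretreated with 1 at 1 or 10 μM, then exposed to 600 μM H₂O₂. Viability by MTT, expressed as % of control. DMSO below 0.1%. Mean ± S.E.M. of three independent experiments.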

Data set [13] relates to SH-SY5Y. Briefly: Protection against H2O2-induced oxidative stress in human SH-SY5Y cells assessed as reactive oxygen species level at 1 uM preincubated for 6 hrs followed by H2O2 addition and measured after 24 hrs by DHE dye based flow cytometry (reference value: 18.6%). The class given is functional.
The test system of data set [14] is Mus musculus. Briefly: Anti-parkinson's activity in MPTP-induced C57Bl/6 mouse model of Parkinson's disease assessed as decrease in cleaved caspase3 expression in substantia nigra at 10 to 20 mg/kg, ig pretreated for 10 days followed by MPTP challenge measured 10 days post MPTP addition by Western blot analysis. It is filed as functional, organism-based. Put shortly:
as §1

In data set [15] the test system is SH-SY5Y. The data set can be described thus: Cytotoxicity against non-stimulated human SH-SY5Y cells assessed as effect on LDH release measured after 6 hrs. It is filed as cell-based.
Data set [16] concerns SH-SY5Y. The data set can be described thus: Induction of apoptosis in non-stimulated human SH-SY5Y cells assessed as effect on ratio of Bax/Bcl2 expression at 1 to 10 uM measured after 6 hrs by Western blot analysis. The class given is cell-based. The gist of the method:
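Bax, Bcl-2 and cleaved caspase-3 measured by western blot in SH-SY5Y cells given 1 alone, with β-actin as internal standard. Mean ± S.E.M. of three independent experiments.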

Data set [17] deals with SH-SY5Y. Briefly: Protection against H2O2-induced oxidative stress in human SH-SY5Y cells assessed as reduction in reactive oxygen species level preincubated for 6 hrs followed by H2O2 addition and measured after 24 hrs by DHE dye based flow cytometry. The class given is functional, cell-based.
Data set [18] can be described thus: Activation of PI3K/Akt/mTOR signaling in human SH-SY5Y cells assessed as up regulation of H2O2-induced HO-1 expression at 10 uM preincubated for 6 hrs followed by H2O2 addition and after 24 hrs in presence of p38 MAPK inhibitor SB203580 by Western blot analysis. It is filed as cell-based. Put shortly: (§2)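 SH-SY5Y cells preincubated 1 h with one inhibitor: SB203580 10 μM, LY294002 5 μM, U0126 10 μM, SP600125 5 μM or rapamycin 100 nM. Then 1 (10 μM) for 6 h, then 600 μM H₂O₂. HO-1 measured by western blot and densitometry. Mean ± S.E.M., three independent experiments.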

Data set [19] is described as follows: Activation of PI3K/Akt/mTOR signaling in human SH-SY5Y cells assessed as up regulation of H2O2-induced HO-1 expression at 10 uM preincubated for 6 hrs followed by H2O2 addition and after 24 hrs in presence of PI3K/Akt/mTOR inhibitor LY294002 by Western blot analysis. The class given is cell-based. Put shortly:
as §2

As a reminder, the AUC is concentration integrated over time. A higher AUC goes with more exposure. In the case of `COC(=O)[C@H](Cc1ccccc1)NC(=O)/C=C/c1ccc(O)c(O)c1` [N-CAFFEOYL-PHENYLALANINE METHYL ESTER], the outcome in data set [1], in data set [14] and in [18] was Active. The Activity was 1.4% in data set [2]; “Dose-dependent effect” in data set [4]; 1.1% in data set [5]; “Dose-dependent effect” in [7]; 98.3% in [8]; 274% in [9]. Moreover, the Activity in data set [10] is 269.12 U/L; in [11], 7.3%; in [13] it was 14%; in [15], “Non-Toxic”; in [16], “Non-Toxic”; in data set [17] it was “Dose-dependent effect”. Also, the outcome in data set [3] and in [19] was inactive. The AUC in data set [6] is 2495.56 ng·h/mL. For the same compound, the viability at 10 µM in [12] was 80.8 to 89%.
